Data: PubChem BioAssay AID504525 (Broad Institute, 2011)
The source made the active and inactive calls.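 Rule for the calls: active = fitted dose curve showing toxicity with half-maximal concentration at most ten times the top tested dose; inconclusive = flat curve with 30 to 70% toxicity, or poor fit; inactive = the rest.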

experiment: cytotoxicity in NIH-3T3 mammalian cells, dose response, cytotoxicity control for antifungal drug resistance project, cell-based, fluconazole, powder samples, set 7 (AID 504525); settings: NIH-3T3 viability with fluconazole, Alamar Blue, 48 h; series mostly up to 26 µM
Outline: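 Assay system: NIH 3T3 fibroblast cells, Alamar Blue viability. Amount: 6,000 cells per well. Buffer or medium: Optimem growth medium with 2.5% fetal bovine serum. Probe or stimulus: fluconazole co-treatment at 8 µg/mL final. Compound: dose series up to 26 µM. Times: 48 h compound exposure at 37 °C. Measured by: Alamar Blue fluorescence, Ex 544/Em 590 nm.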

Structure (SMILES) | outcome
O=C(Cn1c2ccc(F)cc2c2nc3n(c(=O)c21)CCS3)N1CCC(F)(F)CC1 | inactive
COC(=O)Cn1nc(C2CC2)c2ccccc21 | inactive
O=C(Cn1c2ccccc2c2nc3n(c(=O)c21)CCS3)N1CCC(F)(F)CC1 | inactive
CC1CCN(CCn2c3ccccc3c3nc4n(c(=O)c32)CCS4)CC1 | inactive
COC(=O)Cn1nc(-c2cccc(C)c2)c2ccccc21 | inactive
O=C(O)Cn1c2ccc(F)cc2c2nc3n(c(=O)c21)CCS3 | inactive
COC(=O)Cn1nc(C(C)(C)C)c2ccccc21 | inactive
CN1CCN(C(=O)Cn2c3ccccc3c3nc4n(c(=O)c32)CCS4)CC1 | inactive
COC(=O)Cn1nc(-c2cccnc2)c2ccccc21 | inactive
COC(=O)Cn1nc(-c2ccccc2)c2cccnc21 | inactive
O=C(Cn1c2ccc(F)cc2c2nc3n(c(=O)c21)CCS3)N1CCC(F)(F)C1 | inactive
O=C(Cn1c2ccc(F)cc2c2nc3n(c(=O)c21)CCS3)N1CC=CC1 | inactive
O=C(Cn1c2ccccc2c2nc3n(c(=O)c21)CCS3)N1CC=CC1 | inactive
COC(=O)n1nc(-c2ccccc2)c2ccccc21 | inactive
O=C(O)Cn1c2ccccc2c2nc3n(c(=O)c21)CCS3 | inactive
CC1(O)CN(C(=O)Cn2c3ccccc3c3nc4n(c(=O)c32)CCS4)C1 | inactive
COC(=O)Cn1nc(-c2cccc(OC)c2)c2ccccc21 | inactive
COC(=O)Cn1c2ccc(F)cc2c2nc3n(c(=O)c21)CCS3 | inactive
c1ccc(-c2nn(Cc3nnco3)c3ccccc23)cc1 | inactive
COC(=O)Cn1nc(-c2cscn2)c2ccccc21 | inactive
COC(=O)Cn1nc(C2CCCCC2)c2ccccc21 | inactive
COC(=O)Cn1nc(-c2cnco2)c2ccccc21 | inactive
CCc1nn(CC(=O)OC)c2ccccc12 | inactive
COC(=O)Cn1nc(-c2cccc(F)c2)c2ccccc21 | inactive
O=C(Cn1c2ccccc2c2nc3n(c(=O)c21)CCS3)N1CCC(F)(F)C1 | inactive
